In ChEMBL document CHEMBL1132966, “Conformationally constrained analogues of diacylglycerol (DAG). 16. How much structural complexity is necessary for recognition and high binding affinity to protein kinase C?” (J Med Chem, 2000):
pEC50, pKi: −log10 of the molar value.

Tests used:
[1] = tested on: C3H 10T1/2; assay: Tested for inhibition of EGF(epidermal growth factor) to C3H10T1/2 cells.; format: functional; conditions: Mus musculus, read-out: ED50 (the source's name)
Procedure, shortened: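 C3H10T1/2 cells were plated at 2.5×10^5/well in MEM with 10% FBS and grown 2 days at 37 °C, 5% CO2. Cells were pretreated 60 min at 37 °C with ligand in MEM/BSA/25 mM BES pH 7.2 (DMSO <0.1% final). Cells were lysed in NaOH and bound counts measured. Background was taken with 1 μg/well unlabeled EGF. Six concentrations were run in triplicate, and ID50 is the mean of three experiments.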

[2] = species: Homo sapiens; assay: Tested for growth inhibition against Breast Hs 578.T.; format: functional
Procedure, shortened: (§1)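 GI50 is interpolated from the NCI cell-panel screen. It is the concentration (M) at which percentage growth is inhibited by 50% in the named line.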

[3] = tested on: COLO 205; assay: Tested for growth inhibition against COLO 205 cells.; format: functional; conditions: Homo sapiens; procedure, shortened: as §1
[4] = tested on: K562; assay: Tested for growth inhibition against Leukemia K-562 cells.; format: functional; conditions: Homo sapiens; procedure, shortened: as §1
[5] = tested on: Panel NCI-60 (60 carcinoma cell lines); assay: Tested for growth inhibition against MG-MID(full panel of cells); format: functional; conditions: Homo sapiens
Procedure, shortened: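 MG-MID is the calculated mean of the GI50 concentrations (M) across the entire NCI cell panel. Each GI50 is the interpolated concentration (M) giving 50% growth inhibition.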

[6] = biological target: T1, Protein kinase C alpha type (Homo sapiens, UniProt P17252); assay: Binding Affinity against protein kinase C alpha
[7] = biological target: T1, Protein kinase C alpha type

| SMILES | pEC50 [1] | pKi [6] | also measured |
| --- | --- | --- | --- |
| CCCCCCCCCC(=O)OCC1(CO)C/C(=C/CC(C(C)C)C(C)C)C(=O)O1 (centres undefined) | 5.93 | 8.64 | GI50 [2]: 27000 nM; GI50 [3]: 18000 nM; GI50 [4]: 9200 nM; GI50 [5]: 44000 nM; ED50 [7]: 660 nM |
| CCCCCC(=O)OCC1(CO)C/C(=C\C=C(C(C)C)C(C)C)C(=O)O1 (centres undefined) | – | 8.08 | – |
| CC(C)C(C/C=C1\CC(CO)(COC(=O)CC(C(C)C)C(C)C)OC1=O)C(C)C (centres undefined) | 6.85 | – | GI50 [2]: 12000 nM; GI50 [3]: 1600 nM; GI50 [4]: 1500 nM; ED50 [7]: 680 nM |
| CC(=O)OCC1(CO)C/C(=C\CC(C(C)C)C(C)C)C(=O)O1 (centres undefined) | – | 6.44 | – |
| CCCC(=O)O[C@@H]1[C@@H](C)[C@@]2(O)[C@@H](C=C(CO)C[C@]3(O)C(=O)C(C)=C[C@@H]23)[C@@H]2C(C)(C)[C@]12OC(=O)CCC | 7.70 | – | – |
| C/C=C1\CC(CO)(COC(=O)CC(C(C)C)C(C)C)OC1=O (centres undefined) | – | 6.86 | – |
| CC(=O)OCC1(CO)C/C(=C/CC(C(C)C)C(C)C)C(=O)O1 (centres undefined) | – | 6.91 | – |
| CCCC(=O)OCC1(CO)C/C(=C/C=C(C(C)C)C(C)C)C(=O)O1 (centres undefined) | – | 7.17 | – |
| CCCCCCCC(=O)OC[C@]1(CO)C/C(=C\CC(C(C)C)C(C)C)C(=O)O1 | – | 8.23 | – |
| CCCC(=O)OCC1(CO)C/C(=C/CC(C(C)C)C(C)C)C(=O)O1 (centres undefined) | 6.09 | 7.72 | ED50 [7]: 1950 nM |
| CCCC(=O)OCC1(CO)C/C(=C\C=C(C(C)C)C(C)C)C(=O)O1 (centres undefined) | – | 7.29 | – |
| CCCCCCCC/C=C\CCCCCCC/C=C1/C[C@](/C=C/C(=O)OC)(CO)OC1=O | 6.48 | 7.96 | ED50 [7]: 1070 nM |
| CCCCCCCC(=O)OC[C@]1(CO)C/C(=C/CC(C(C)C)C(C)C)C(=O)O1 | – | 8.46 | – |
| CCCCCCOC(=O)/C=C/[C@]1(CO)C/C(=C/CC(C(C)C)C(C)C)C(=O)O1 | 6.85 | 8.46 | ED50 [7]: 950 nM |
| CCCCCC(=O)OCC1(CO)C/C(=C/CC(C(C)C)C(C)C)C(=O)O1 (centres undefined) | 5.65 | 8.23 | ED50 [7]: 2330 nM |
| CC(=O)OCC1(CO)C/C(=C/C=C(C(C)C)C(C)C)C(=O)O1 (centres undefined) | – | 6.41 | – |

| SMILES | pEC50 [1] | pKi [6] | also measured |
| --- | --- | --- | --- |
| CCCCCCOC(=O)/C=C/[C@]1(CO)C/C(=C\CC(C(C)C)C(C)C)C(=O)O1 | – | 7.53 | – |
| CC(C)C(C/C=C1/CC(CO)(COC(=O)CC(C(C)C)C(C)C)OC1=O)C(C)C (centres undefined) | 6.77 | – | GI50 [2]: 26 nM; GI50 [3]: 25 nM; GI50 [4]: 21 nM; GI50 [5]: 3200 nM; ED50 [7]: 550 nM |
| CCCCCCCCCC(=O)OCC1(CO)C/C(=C\CC(C(C)C)C(C)C)C(=O)O1 (centres undefined) | – | 8.18 | – |
| CCCCCCCCC/C=C1/CC(CO)(COC(=O)CC(C(C)C)C(C)C)OC1=O (centres undefined) | 6.43 | 7.89 | GI50 [2]: 58 nM; GI50 [3]: 71 nM; GI50 [4]: 140 nM; GI50 [5]: 4700 nM; ED50 [7]: 430 nM |
| CCCCC/C=C1\CC(CO)(COC(=O)CC(C(C)C)C(C)C)OC1=O (centres undefined) | – | 8.26 | – |
| CCC/C=C1\CC(CO)(COC(=O)CC(C(C)C)C(C)C)OC1=O (centres undefined) | – | 7.55 | – |
| CCCCC/C=C1/CC(CO)(COC(=O)CC(C(C)C)C(C)C)OC1=O (centres undefined) | 6.89 | 8.14 | ED50 [7]: 340 nM |
| CCCCCC(=O)OCC1(CO)C/C(=C\CC(C(C)C)C(C)C)C(=O)O1 (centres undefined) | – | 7.96 | – |
| CCCC(=O)OCC1(CO)C/C(=C\CC(C(C)C)C(C)C)C(=O)O1 (centres undefined) | – | 7.27 | – |
| CC(=O)OCC1(CO)C/C(=C\C=C(C(C)C)C(C)C)C(=O)O1 (centres undefined) | – | 6.39 | – |
| CCCCCCCCC/C=C1\CC(CO)(COC(=O)CC(C(C)C)C(C)C)OC1=O (centres undefined) | – | 8.02 | – |
| CCC/C=C1/CC(CO)(COC(=O)CC(C(C)C)C(C)C)OC1=O (centres undefined) | – | 7.62 | – |
| CCCCCC(=O)OCC1(CO)C/C(=C/C=C(C(C)C)C(C)C)C(=O)O1 (centres undefined) | – | 7.92 | – |
| CC(=O)O[C@@]12C[C@@H](C)[C@@]3(O)[C@@H](C=C(CO)C[C@]4(O)C(=O)C(C)=C[C@@H]34)[C@@H]1C2(C)C [PROSTRATIN] | – | – | GI50 [2]: 790 nM; GI50 [3]: 1900 nM; GI50 [5]: 7000 nM |
| C/C=C1/CC(CO)(COC(=O)CC(C(C)C)C(C)C)OC1=O (centres undefined) | – | 6.79 | – |
